Test results: ChEMBL document CHEMBL3588757, “Structure-based design, synthesis and biological testing of piperazine-linked bis-epipodophyllotoxin etoposide analogs” (Bioorg Med Chem, 2015)

How the values were obtained:
Format in all cases: functional
OVCAR-4 = assay: Cytotoxicity against human OVCAR4 cells by SRB assay
How it was run: (§1)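 NCI-60 panel screen; 5-dose testing giving GI50 per cell line, plus a single 10 µM one-dose test. Method details not given beyond the NCI screen.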

SR [1] = assay: Cytotoxicity against human SR cells assessed as cell growth at 0.5 uM by SRB assay; conditions: read-out: Activity
HOP-92 = assay: Cytotoxicity against human HOP92 cells assessed as cell growth at 0.005 uM by SRB assay; conditions: read-out: Activity
How it was run: (§2)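 Measured in the NCI-60 human tumour cell line panel using five-dose testing. Growth was recorded at each dose for each cell line, and a GI50 was derived for each line.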

SF-539 = assay: Cytotoxicity against human SF539 cells by SRB assay; how it was run: as §1
SR [2] = assay: Cytotoxicity against human SR cells by SRB assay; how it was run: as §1
MDA-MB-435 = assay: Cytotoxicity against human MDA-MB-435 cells assessed as cell growth at 0.5 uM by SRB assay; conditions: read-out: Activity
PC-3 = assay: Cytotoxicity against human PC3 cells assessed as cell growth at 0.5 uM by SRB assay; conditions: read-out: Activity
SK-MEL-28 = assay: Cytotoxicity against human SK-MEL-28 cells assessed as cell growth at 0.005 uM by SRB assay; conditions: read-out: Activity
786-0 = assay: Cytotoxicity against human 786-0 cells assessed as cell growth at 50 uM by SRB assay; conditions: read-out: Activity
SF-268 [3] = assay: Cytotoxicity against human SF268 cells by SRB assay; how it was run: as §1
A549 [4] = assay: Cytotoxicity against human A549/ATCC cells assessed as cell growth at 50 uM by SRB assay; conditions: read-out: Activity
OVCAR-8 = assay: Cytotoxicity against human OVCAR8 cells assessed as cell growth at 5 uM by SRB assay; conditions: read-out: Activity
SW-620 = assay: Cytotoxicity against human SW620 cells assessed as cell growth at 0.005 uM by SRB assay; conditions: read-out: Activity
HCC 2998 = assay: Cytotoxicity against human HCC2998 cells assessed as cell growth at 0.05 uM by SRB assay; conditions: read-out: Activity; how it was run: as §2
UO-31 = assay: Cytotoxicity against human UO31 cells assessed as cell growth at 0.5 uM by SRB assay; conditions: read-out: Activity
SF-268 [5] = assay: Cytotoxicity against human SF268 cells assessed as cell growth at 5 uM by SRB assay; conditions: read-out: Activity
UACC-62 = assay: Cytotoxicity against human UACC62 cells assessed as cell growth at 0.05 uM by SRB assay; conditions: read-out: Activity
A549 [6] = assay: Cytotoxicity against human A549/ATCC cells assessed as cell growth at 0.005 uM by SRB assay; conditions: read-out: Activity
[7] = Cytotoxicity against human NCI-ADR-RES cells assessed as cell growth at 0.05 uM by SRB assay; conditions: read-out: Activity
COLO 205 = assay: Cytotoxicity against human COLO205 cells assessed as cell growth at 0.05 uM by SRB assay; conditions: read-out: Activity
[8] = read-out: LC50 (the source's name)
[9] = read-out: pLC50 (the source's name) (converted)

**Q.** For COc1cc([C@@H]2c3cc4c(cc3[C@@H](NC(=O)CN3CCN(CCCCCCCCCCN5CCN(CC(=O)N[C@@H]6c7cc8c(cc7[C@@H](c7cc(OC)c(O)c(OC)c7)[C@H]7C(=O)OC[C@@H]76)OCO8)CC5)CC3)[C@H]3COC(=O)[C@H]23)OCO4)cc(OC)c1O, which CC50 (OVCAR-4; [8]) is on record?
**A.** 14100 nM

**Q.** What about the TGI (OVCAR-4; read-out: TGI) of the same compound?
**A.** 2730 nM

**Q.** And the GI50 (OVCAR-4; read-out: pGI50 (converted))?
**A.** 912 nM

**Q.** And the CC50 (OVCAR-4; [9])?
**A.** 14100 nM

**Q.** What about the TGI (OVCAR-4; read-out: pTGI (converted)) of the same compound?
**A.** 2750 nM

**Q.** What about the growth at 0.5 µM (SR [1]) of the same compound?
**A.** 33%

**Q.** What about the growth at 0.005 µM (HOP-92) of the same compound?
**A.** 91%

**Q.** What about the GI50 (SF-539; read-out: GI50) of the same compound?
**A.** 122 nM

**Q.** And the TGI (SF-539; read-out: TGI)?
**A.** 670 nM

**Q.** And the GI50 (SF-539; read-out: pGI50 (converted))?
**A.** 123 nM

**Q.** What about the TGI (SF-539; read-out: pTGI (converted)) of the same compound?
**A.** 676 nM

**Q.** And the GI50 (SR [2]; read-out: GI50)?
**A.** 232 nM

**Q.** And the CC50 (SR [2]; [8])?
**A.** > 50000 nM

**Q.** What about the TGI (SR [2]; read-out: TGI) of the same compound?
**A.** 1810 nM

**Q.** And the GI50 (SR [2]; read-out: pGI50 (converted))?
**A.** 229 nM

**Q.** And the CC50 (SR [2]; [9])?
**A.** > 50100 nM

**Q.** What about the TGI (SR [2]; read-out: pTGI (converted)) of the same compound?
**A.** 1820 nM

**Q.** And the growth at 0.5 µM (MDA-MB-435)?
**A.** 39%

**Q.** And the growth at 0.5 µM (PC-3)?
**A.** 61%

**Q.** What about the growth at 0.005 µM (SK-MEL-28) of the same compound?
**A.** 96%

**Q.** And the growth at 50 µM (786-0)?
**A.** -78%

**Q.** And the GI50 (SF-268 [3]; read-out: GI50)?
**A.** 452 nM

**Q.** What about the CC50 (SF-268 [3]; [8]) of the same compound?
**A.** > 50000 nM

**Q.** What about the TGI (SF-268 [3]; read-out: TGI) of the same compound?
**A.** 1940 nM

**Q.** What about the GI50 (SF-268 [3]; read-out: pGI50 (converted)) of the same compound?
**A.** 457 nM

**Q.** What about the CC50 (SF-268 [3]; [9]) of the same compound?
**A.** > 50100 nM

**Q.** What about the TGI (SF-268 [3]; read-out: pTGI (converted)) of the same compound?
**A.** 1950 nM

**Q.** And the growth at 50 µM (A549 [4])?
**A.** -41%

**Q.** What about the growth at 5 µM (OVCAR-8) of the same compound?
**A.** -28%

**Q.** And the growth at 0.005 µM (SW-620)?
**A.** 92%

**Q.** What about the growth at 0.05 µM (HCC 2998) of the same compound?
**A.** 83%

**Q.** What about the growth at 0.5 µM (UO-31) of the same compound?
**A.** 76%

**Q.** And the growth at 5 µM (SF-268 [5])?
**A.** -34%

**Q.** And the growth at 0.05 µM (UACC-62)?
**A.** 90%

**Q.** What about the growth at 0.005 µM (A549 [6]) of the same compound?
**A.** 74%

**Q.** What about the growth at 0.05 µM [7] of the same compound?
**A.** 97%

**Q.** What about the growth at 0.05 µM (COLO 205) of the same compound?
**A.** 90%
